# Assay outcomes: PubChem BioAssay, several laboratories
# In the library only some 2.7% were active in any assay of this set; here they are far more common.
# NR1D1 modulator = modulators of Rev-erb alpha DNA binding, primary screen, biochemical, FITC-DNA, fluorescence polarization, uHTS; Rev-erbα–FITC-DNA binding, 90 min; activity, % at 10 µM; 370,000 compounds, 0.79% hits;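 active = activity above about 14%, limit read from the data; passing the limit was not always enough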;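 note: 0% = DMSO wells with 35 nM protein and 100% = DMSO wells with 750 nM protein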
# NR2E3 ag-1 = inhibitors of NR2E3-RetCOR corepressor binding, primary screen, NR2E3 agonist project, biochemical, TR-FRET, GST-NR2E3, biotin-RetCOR; Photoreceptor-specific nuclear receptor (Homo sapiens), Q9Y5X4; 1536-well; inhibition of corepressor binding, % at 4.78 µM; 320,000 compounds, 0.12% hits; AID 2300, 2010;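 active = percent inhibition above the cutoff of mean plus 3 SD of all tested compounds, set per screening campaign, cut at about 20% in these data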;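 note: 0% = DMSO wells and 100% = biotin wells as full block of FRET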
#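 Material: NR2E3–RetCOR corepressor complex / Amount: 1.35 nM GST-NR2E3 / Medium: Tris pH 7.5 / Compound: single nominal compound dose of 4.8 µM / Incubation: 5 h at 4 °C / Technique: TR-FRET, Eu(K)-anti-GST donor, streptavidin-D2 acceptor, ex 340, em 617/671 nm / Read-out basis: percent loss of FRET ratio relative to control wells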
# MC4R antagonist = MC4R antagonists of cAMP signaling, primary screen, cell-based, TR-FRET, antagonist arm of biased-ligand search; Melanocortin receptor 4 (Homo sapiens), P32245; MC4R-expressing cells, MTII-stimulated cAMP, LANCE TR-FRET; inhibition, % at 6.5 µM; 360,000 compounds, 0.48% hits; AID 540295, 2011;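 active = inhibition above its plate's cutoff, the mean of tested wells on that plate plus 3 SD, cut at about 29% in these data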;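 note: 0% = Melanotan II alone and 100% = Melanotan II plus saturating MCL0020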
# Target sequence (P32245 whole entry, looked up): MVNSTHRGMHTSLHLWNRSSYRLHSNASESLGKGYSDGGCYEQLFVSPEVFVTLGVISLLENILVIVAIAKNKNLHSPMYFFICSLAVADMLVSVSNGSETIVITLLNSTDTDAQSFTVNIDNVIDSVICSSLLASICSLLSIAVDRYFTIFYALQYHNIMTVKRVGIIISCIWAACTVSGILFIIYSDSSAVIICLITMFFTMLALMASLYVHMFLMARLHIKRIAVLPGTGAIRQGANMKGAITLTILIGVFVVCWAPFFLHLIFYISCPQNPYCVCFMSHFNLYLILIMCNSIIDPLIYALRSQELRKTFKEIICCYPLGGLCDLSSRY
#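 material = U2OS cells stably expressing human melanocortin 4 receptor (MC4R) | also added = Melanotan II challenge | dosing = single nominal compound dose of 6.5 µM | detection = TR-FRET with Eu-cAMP and labeled anti-cAMP, 671 nm | replication = singlicate | timing = compound 30 min, challenge 1 h, detection 1 h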
# PG9 binder = binders of HIV-1 gp120 antibody PG9, primary screen, biochemical, TR-FRET; HIV-1 gp120 / PG9 antibody interaction; TR-FRET gp120-PG9 antibody binding; inhibition, % at 6.7 µM; 360,000 compounds, 0.43% hits; in the data active = inhibition above about 8.5%
# MC4R ag barr = MC4R agonists recruiting beta-arrestin, primary screen, cell-based, luminescence, agonist arm of biased-ligand search. U2OS MC4R beta-arrestin complementation; percent of melanotan II response, DMSO zero. activation, % at 8.9 µM. 360,000 compounds, 0.98% hits;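 active = activation above a per-plate cutoff, the mean activation of sample wells on that plate plus 3 SD, cut at about 8% in these data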
# NR2E3 ag-2 = NR2E3 agonists in two-hybrid cells, primary screen, cell-based, luminescence, CHO-S, Gal4-NCOR/VP16-NR2E3; Photoreceptor-specific nuclear receptor (Homo sapiens), Q9Y5X4; luciferase; inhibition of corepressor binding, % at 3.98 µM; 360,000 compounds, 0.35% hits; AID 602229, 2012;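 active = inhibition above the mean of all tested compounds plus 3 SD, cut at about 70% in these data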;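 note: 0% = DMSO with NR2E3 transfected cells and 100% = cells lacking NR2E3 construct; higher means lower luciferase signal from less NR2E3 corepressor binding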
# PG9 bind confirm = binders of anti-gp120 antibody PG9, confirmation, biochemical, TR-FRET | shares compounds with PG9 binder | TR-FRET PG9 antibody binding | inhibition, % at 6.7 µM | 1,500 compounds, 90% hits | AID 651571, 2012; in the data active = inhibition above about 9%
# PGV04 counter = binders of control antibody PGV04, counter-screen for PG9 antibody binder project, biochemical, TR-FRET, distinct HIV envelope site; 1,500 compounds, 95% hits; TR-FRET PGV04 antibody-gp120 binding; shares compounds with PG9 binder; inhibition, % at 6.7 µM; AID 651604, 2012; in the data active = inhibition above about 9.5%
# The depositor's hits bear a star; . = no result given.
SMILES,NR1D1 modulator,NR2E3 ag-1,MC4R antagonist,PG9 binder,MC4R ag barr,NR2E3 ag-2,PG9 bind confirm,PGV04 counter
O=C(CCN1CCN(C/C=C/c2ccccc2)CC1)Nc1ccc(Cl)cc1,-2,3,8,0,-1,1,.,.
CCOc1ccc(OCC)c(C2C(C#N)=C(N)N(c3cccnc3)C3=C2C(=O)CC(C)(C)C3)c1 (centres undefined),-2,0,7,0,0,0,.,.
CCOc1ccc(/C(O)=C2\C(=O)C(=O)N(c3ccccn3)C2c2ccccc2F)c(C)c1 (centres undefined),-3,.,21,9.6*,-1,21,22*,32*
O=C1C(=O)N(CCN2CCOCC2)C(c2cccc(Cl)c2)/C1=C(\O)c1ccc2c(c1)OCCO2 (centres undefined),-1,10,5,32*,-3,-1,36*,42*
Cc1ccc(NC(=O)c2cnc(SCC(=O)c3ccccc3)n(C)c2=O)cc1,.,4,2,.,-1,-28,.,.
CCC(Cc1ccccc1)NC(=O)C1CCN(S(=O)(=O)c2c(C)noc2C)CC1 (centres undefined),-3,5,3,1,0,16,.,.
CC(C)c1ccc(N(CC(=O)NCc2ccc(F)cc2)C(=O)c2snc(C(N)=O)c2N)cc1,3,6,4,11*,5,-28,18*,23*
CN(c1ccc(C(=O)N2CCOCC2)cc1)S(=O)(=O)c1cccs1,-3,1,5,0,-1,-28,.,.
COC(=O)c1ccc(CNC(=O)COC(=O)CNS(=O)(=O)c2ccc(C)cc2)cc1,8,.,1,1,2,19,.,.
Cc1ccc(-n2c(=O)c3sccc3n(CC(=O)NCc3ccco3)c2=O)cc1F,0,2,14,9.4*,-2,-7,12*,19*
Cc1cc(SCC(=O)Nc2ncc(Cl)cc2Cl)nc2ccccc12,11,6,1,12*,0,-5,15*,20*
COc1ccccc1OCCNC(=O)CC(NC(C)=O)c1ccccc1 (centres undefined),-6,1,5,-1,-5,-7,.,.
O=C(N/N=C/c1ccc2cccnc2c1)c1nc2ccccc2c(=O)[nH]1,4,-1,25,-3,-1,-48,.,.
c1ccc(-c2nc(NCc3cccs3)c3ccccc3n2)cc1,1,1,-1,-1,2,17,.,.
CCc1nn(CC(=O)NCCCN2CCOCC2)c(=O)c2cc3c(OC)cccc3n12,-3,.,-5,0,-3,-4,.,.
CC1c2[nH]c3ccccc3c2CCN1C(=O)Nc1ccccc1 (centres undefined),-2,-2,-9,-3,1,-10,.,.
COc1cc(C(CCN2CCCC2)c2c(OC)cc(OC)c3ccc(=O)oc23)cc(OC)c1OC (centres undefined),2,1,5,3,0,-7,.,.
CCOc1cccc2cc(C(=O)NCc3ccc(OC)cc3)c(=N)oc12,-2,1,6,13*,3,4,5,6
Cc1ccccc1CS(=O)(=O)c1ccc(C(=O)N2CCC(C)CC2)cc1[N+](=O)[O-],2,-4,17,2,-2,5,.,.
C[C@H](O)[C@@H]1C(=O)N2CCc3c([nH]c4c(-c5ccccc5)cccc34)[C@@H]2C[C@@H]1N(C)C(=O)c1cc(Cl)cc(Cl)c1,-1,.,.,-1,.,.,.,.
Cc1ccc(-c2nc3cccnc3s2)cc1NC(=O)C1c2ccccc2Oc2ccccc21,5,.,12,19*,0,-29,30*,63*
COc1ccc(Cc2nnc(SCC(=O)c3ccc4c(c3)NC(=O)CO4)o2)cc1,10,-6,17,9.3*,0,11,13*,30*
Cc1nc(SCC(=O)NCCc2ccccc2)c2c(=O)n(C)c(=O)n(C)c2n1,5,0,14,0,-1,-7,.,.
Cc1ccc(C)c(Cn2c(=O)n(CCC(=O)NCc3ccco3)c(=O)c3sccc32)c1,1,-1,3,12*,0,0,13*,18*
O=S(=O)(Cc1cc(Sc2ccc(Cl)cc2)nc(-c2ccccc2)n1)c1ccccc1,7,3,3,2,-1,-24,.,.
SMILES,NR1D1 modulator,NR2E3 ag-1,MC4R antagonist,PG9 binder,MC4R ag barr,NR2E3 ag-2,PG9 bind confirm,PGV04 counter
CC(C)C[C@@H]1NC(=O)[C@H](C(C)C)NC(=O)c2cc([N+](=O)[O-])cc(I)c2NCC[C@@H](C(N)=O)NC1=O,.,0,.,.,.,.,.,.
CCOC(=O)C1CCN(C(=O)COC(=O)CNC(=O)c2sc3ccccc3c2Cl)CC1,8,6,8,10*,-3,4,12*,16*
CCOc1ccc(NC(=O)C2CCCN(S(=O)(=O)c3ccc4[nH]c(=O)ccc4c3)C2)cc1 (centres undefined),7,0,8,11*,1,-8,38*,63*
COc1ccc(Cl)cc1NC(=O)c1nnn(CC(=O)Nc2ccc3c(c2)OCO3)c1N,-8,9,2,10*,1,-2,20*,27*
COCCN(CCOC)C(=O)c1c[nH]c2ccc(S(=O)(=O)N(C)c3ccc(F)cc3)cc2c1=O,5,3,8,9.6*,0,-18,11*,12*
COc1cc(NC(=O)c2ccc(Cl)cc2Cl)ccc1-c1cc2ccccc2oc1=O,-4,2,11,12*,5,-39,23*,33*
FC(F)(F)c1nc(=S)c2ccccc2[nH]1,-2,.,21,17*,-1,-13,11*,9.9*
Cc1ccc(CN2CCSc3ccc(C(=O)NCCCN4CCN(C)CC4)cc32)cc1,-7,6,5,25*,-3,0,29*,34*
